{"source": "ChEMBL document CHEMBL1158339", "about": "“Synthesis and anti-microbial screening of some Schiff bases of 3-amino-6,8-dibromo-2-phenylquinazolin-4(3H)-ones” (2009)", "key": {"[1]": {"system": "Pseudomonas aeruginosa", "assay": "Antibacterial activity against Pseudomonas aeruginosa ATCC 2853 after 24 hrs by paper disk diffusion technique", "type": "functional", "procedure,_shortened": "(§1)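 Paper disc diffusion. Nutrient agar autoclaved 120 °C, 30 min, then inoculated at 40–50 °C with 1 ml/100 ml of a 10⁵ cfu/ml suspension matched to McFarland standard and poured to 3–4 mm. Discs impregnated with compound in dimethyl formamide are laid on the solidified agar. Plates are held 1 h at room temperature, then 24 h at 37 °C.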"}, "[2]": {"system": "Escherichia coli", "assay": "Antibacterial activity against Escherichia coli ATCC 25922 after 24 hrs by agar streak dilution method", "type": "functional", "conditions": "ATCC 25922, 24 h", "procedure,_shortened": "(§2)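 Agar streak dilution MIC. Stock […] in dimethyl formamide. Graded quantities go into molten sterile nutrient agar, poured at 40–50 °C to 3–4 mm depth and left to solidify. Plates are streaked with about 10⁵ cfu/ml bacterial suspension and incubated 24 h at 37 °C. MIC is the lowest concentration with no visible growth.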"}, "[3]": {"system": "Staphylococcus epidermidis", "assay": "Antibacterial activity against Staphylococcus epidermidis ATCC 155 after 24 hrs by paper disk diffusion technique", "type": "functional", "procedure,_shortened": "as §1"}, "[4]": {"system": "Micrococcus luteus", "assay": "Antibacterial activity against Micrococcus luteus ATCC 4698 after 24 hrs by agar streak dilution method", "type": "functional", "conditions": "NCTC 2665, 24 h", "procedure,_shortened": "as §2"}, "[5]": {"system": "Staphylococcus aureus", "assay": "Antibacterial activity against Staphylococcus aureus ATCC 9144 after 24 hrs by agar streak dilution method", "type": "functional", "conditions": "ATCC 9144, 24 h", "procedure,_shortened": "as §2"}, "[6]": {"system": "Klebsiella pneumoniae", "assay": "Antibacterial activity against Klebsiella pneumoniae ATCC 11298 after 24 hrs by agar streak dilution method", "type": "functional", "conditions": "ATCC 11298, 24 h", "procedure,_shortened": "as §2"}, "[7]": {"system": "Staphylococcus aureus", "assay": "Antibacterial activity against Staphylococcus aureus ATCC 9144 after 24 hrs by paper disk diffusion technique", "type": "functional", "procedure,_shortened": "as §1"}, "[8]": {"system": "Aspergillus fumigatus", "assay": "Antifungal activity against Aspergillus fumigatus ATCC 46645 after 48 hrs by agar streak dilution method", "type": "functional", "conditions": "ATCC 46645, 48 h", "procedure,_shortened": "as §2, with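 “Fungal agar” for “Agar”, “dilution.” for “dilution MIC.”, “Sabouraud dextrose” for “nutrient”, “inoculated” for “streaked”, “cfu/ml” for “cfu/ml bacterial”, “48” for “24”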"}, "[9]": {"system": "Staphylococcus epidermidis", "assay": "Antibacterial activity against Staphylococcus epidermidis ATCC 155 after 24 hrs by agar streak dilution method", "type": "functional", "conditions": "ATCC 155, 24 h", "procedure,_shortened": "as §2"}, "[10]": {"system": "Escherichia coli", "assay": "Antibacterial activity against Escherichia coli ATCC 25922 after 24 hrs by paper disk diffusion technique", "type": "functional", "procedure,_shortened": "as §1"}, "[11]": {"system": "Aspergillus niger", "assay": "Antifungal activity against Aspergillus niger ATCC 9029 after 48 hrs by paper disk diffusion technique", "type": "functional", "procedure,_shortened": "(§3)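 Fungal disc diffusion. Autoclaved (120 °C, 30 min) medium is inoculated at 40–50 °C with 1 ml/100 ml of a 10⁵ cfu/ml McFarland-matched suspension and poured to 3–4 mm. Compound-impregnated paper discs in dimethyl formamide are applied. Plates are held 1 h at room temperature, then incubated 48 h at 37 °C.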"}, "[12]": {"system": "Micrococcus luteus", "assay": "Antibacterial activity against Micrococcus luteus ATCC 4698 after 24 hrs by paper disk diffusion technique", "type": "functional", "procedure,_shortened": "as §1"}, "[13]": {"system": "Pseudomonas aeruginosa", "assay": "Antibacterial activity against Pseudomonas aeruginosa ATCC 2853 after 24 hrs by agar streak dilution method", "type": "functional", "conditions": "ATCC 2853, 24 h", "procedure,_shortened": "as §2"}, "[14]": {"system": "Bacillus cereus", "assay": "Antibacterial activity against Bacillus cereus ATCC 11778 after 24 hrs by paper disk diffusion technique", "type": "functional", "procedure,_shortened": "as §1"}, "[15]": {"system": "Klebsiella pneumoniae", "assay": "Antibacterial activity against Klebsiella pneumoniae ATCC 11298 after 24 hrs by paper disk diffusion technique", "type": "functional", "procedure,_shortened": "as §1"}, "[16]": {"system": "Aspergillus niger", "assay": "Antifungal activity against Aspergillus niger ATCC 9029 after 48 hrs by agar streak dilution method", "type": "functional", "conditions": "ATCC 9029, 48 h", "procedure,_shortened": "as §2, with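 “Fungal agar” for “Agar”, “dilution.” for “dilution MIC.”, “Sabouraud dextrose” for “nutrient”, “inoculated” for “streaked”, “cfu/ml” for “cfu/ml bacterial”, “48” for “24”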"}, "[17]": {"system": "Bacillus cereus", "assay": "Antibacterial activity against Bacillus cereus ATCC 11778 after 24 hrs by agar streak dilution method", "type": "functional", "conditions": "ATCC 11778, 24 h", "procedure,_shortened": "as §2"}, "[18]": {"system": "Aspergillus fumigatus", "assay": "Antifungal activity against Aspergillus fumigatus ATCC 46645 after 48 hrs by paper disk diffusion technique", "type": "functional", "procedure,_shortened": "as §3"}, "[19]": {"system": "Staphylococcus epidermidis", "assay": "microbe, parasite or virus in culture", "conditions": "ATCC 155, 24 h, read-out: IZ"}, "[20]": {"system": "Escherichia coli", "assay": "microbe, parasite or virus in culture", "conditions": "ATCC 25922, 24 h, read-out: IZ"}, "[21]": {"system": "Klebsiella pneumoniae", "assay": "microbe, parasite or virus in culture", "conditions": "ATCC 11298, 24 h, read-out: IZ"}, "[22]": {"system": "Pseudomonas aeruginosa", "assay": "microbe, parasite or virus in culture", "conditions": "ATCC 2853, 24 h, read-out: IZ"}, "[23]": {"system": "Bacillus cereus", "assay": "Antibacterial activity against Bacillus cereus ATCC 11778 at 100 ug/disk after 24 hrs by paper disk diffusion technique", "type": "functional", "conditions": "ATCC 11778, 24 h, read-out: IZ"}, "[24]": {"system": "Staphylococcus aureus", "assay": "microbe, parasite or virus in culture", "conditions": "ATCC 9144, 24 h, read-out: IZ"}, "[25]": {"system": "Micrococcus luteus", "assay": "Antibacterial activity against Micrococcus luteus ATCC 4698 at 100 ug/disk after 24 hrs by paper disk diffusion technique", "type": "functional", "conditions": "NCTC 2665, 24 h, read-out: IZ"}, "[26]": {"system": "Aspergillus fumigatus", "assay": "Antifungal activity against Aspergillus fumigatus ATCC 46645 at 100 ug/disk after 48 hrs by paper disk diffusion technique", "type": "functional", "conditions": "ATCC 46645, 48 h, read-out: IZ", "procedure,_shortened": "(§4)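 Paper disc diffusion: autoclaved medium at 40–50 °C was seeded at 1 ml/100 ml with a suspension of about 10⁵ cfu/ml matched to McFarland standard and poured 3–4 mm deep. Discs impregnated with compound in dimethylformamide were placed on the set medium. There was 1 h pre-incubation at room temperature, then 48 h at 37 °C. Ketoconazole disc served as reference.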"}, "[27]": {"system": "Aspergillus niger", "assay": "Antifungal activity against Aspergillus niger ATCC 9029 at 100 ug/disk after 48 hrs by paper disk diffusion technique", "type": "functional", "conditions": "ATCC 9029, 48 h, read-out: IZ", "procedure,_shortened": "as §4"}}, "data": [{"smiles": "O=c1c2cc(Br)cc(Br)c2nc(-c2ccccc2)n1/N=C/c1ccccc1", "values": [{"measurement": "inhibition zone (IZ)", "setting": "[1]", "value": 19, "unit": "mm"}, {"measurement": "MIC", "setting": "[2]", "value": 33.4, "unit": "µg/mL"}, {"measurement": "inhibition zone (IZ)", "setting": "[3]", "value": 18, "unit": "mm"}, {"measurement": "MIC", "setting": "[4]", "value": 31.8, "unit": "µg/mL"}, {"measurement": "MIC", "setting": "[5]", "value": 35.4, "unit": "µg/mL"}, {"measurement": "MIC", "setting": "[6]", "value": 27.7, "unit": "µg/mL"}, {"measurement": "inhibition zone (IZ)", "setting": "[7]", "value": 17, "unit": "mm"}, {"measurement": "MIC", "setting": "[8]", "value": 11.1, "unit": "µg/mL"}, {"measurement": "MIC", "setting": "[9]", "value": 33.6, "unit": "µg/mL"}, {"measurement": "inhibition zone (IZ)", "setting": "[10]", "value": 17, "unit": "mm"}, {"measurement": "inhibition zone (IZ)", "setting": "[11]", "value": 24, "unit": "mm"}, {"measurement": "inhibition zone (IZ)", "setting": "[12]", "value": 19, "unit": "mm"}, {"measurement": "MIC", "setting": "[13]", "value": 28.7, "unit": "µg/mL"}, {"measurement": "inhibition zone (IZ)", "setting": "[14]", "value": 20, "unit": "mm"}, {"measurement": "inhibition zone (IZ)", "setting": "[15]", "value": 21, "unit": "mm"}, {"measurement": "MIC", "setting": "[16]", "value": 9.7, "unit": "µg/mL"}, {"measurement": "MIC", "setting": "[17]", "value": 29.4, "unit": "µg/mL"}, {"measurement": "inhibition zone (IZ)", "setting": "[18]", "value": 22, "unit": "mm"}]}, {"smiles": "O=C(O)c1cn(C2CC2)c2cc(N3CCNCC3)c(F)cc2c1=O", "note": "[CIPROFLOXACIN]", "values": [{"measurement": "zone of inhibition at 100 µg/disc", "setting": "[19]", "value": 31, "unit": "mm"}, {"measurement": "MIC", "setting": "[4]", "value": 0.1, "unit": "µg/mL"}, {"measurement": "MIC", "setting": "[5]", "value": 0.2, "unit": "µg/mL"}, {"measurement": "zone of inhibition at 100 µg/disc", "setting": "[20]", "value": 32, "unit": "mm"}, {"measurement": "MIC", "setting": "[6]", "value": 0.1, "unit": "µg/mL"}, {"measurement": "zone of inhibition at 100 µg/disc", "setting": "[21]", "value": 33, "unit": "mm"}, {"measurement": "MIC", "setting": "[9]", "value": 0.39, "unit": "µg/mL"}, {"measurement": "zone of inhibition at 100 µg/disc", "setting": "[22]", "value": 33, "unit": "mm"}, {"measurement": "zone of inhibition at 100 µg/disc", "setting": "[23]", "value": 29, "unit": "mm"}, {"measurement": "zone of inhibition at 100 µg/disc", "setting": "[24]", "value": 29, "unit": "mm"}, {"measurement": "zone of inhibition at 100 µg/disc", "setting": "[25]", "value": 30, "unit": "mm"}, {"measurement": "MIC", "setting": "[17]", "value": 0.3, "unit": "µg/mL"}]}, {"smiles": "CC(=O)N1CCN(c2ccc(OCC3COC(Cn4ccnc4)(c4ccc(Cl)cc4Cl)O3)cc2)CC1", "note": "(centres undefined) [KETOCONAZOLE]", "values": [{"measurement": "zone of inhibition at 100 µg/disc", "setting": "[26]", "value": 29, "unit": "mm"}, {"measurement": "MIC", "setting": "[8]", "value": 0.23, "unit": "µg/mL"}, {"measurement": "zone of inhibition at 100 µg/disc", "setting": "[27]", "value": 30, "unit": "mm"}, {"measurement": "MIC", "setting": "[16]", "value": 6.1, "unit": "µg/mL"}]}]}
